Assay results: ChEMBL document CHEMBL2069246, “Oxadiazoles in medicinal chemistry” (J Med Chem, 2012)

Tests used:
[1] = Dissociation constant, pKa of the compound; assay type: physicochemical
[2] = Lipophilicity, log D of the compound at pH 7.4; assay type: physicochemical; conditions: buffer
CYP2C9 = CYP2C9 (Homo sapiens, UniProt P11712); test: Time dependent inhibition of human recombinant CYP2C9 coexpressed in Escherichia coli at 50 uM using diclofenac as probe; assay type: ADME
How it was run: (§1)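 Time-dependent inhibition of human recombinant P450s. Compound is preincubated 30 min at 37 °C with and without NADPH, then percent inhibition is read. Run at 10 and 50 μM, with the 50 μM value reported.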

Cytochrome P450 2C19 [3] = target: T1, Cytochrome P450 2C19 (Homo sapiens, UniProt P33261); test: Activity of human recombinant CYP2C19 assessed as enzyme contribution towards compound metabolism at 37 degC; assay type: ADME
How it was run: (§2)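 CYP reaction phenotyping with human recombinant P450 isoforms at 37 °C. Each isoform's share of compound metabolism is given as percent contribution relative to the other isoforms in the test.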

Cytochrome P450 2C19 [4] = target: T1, Cytochrome P450 2C19; test: Inhibition of human recombinant CYP2C19 coexpressed in Escherichia coli; assay type: ADME
How it was run: (§3)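 Human recombinant cytochrome P450s at 37 °C. Read-out is inhibition of metabolic degradation of each isoform's substrate. Percent inhibition is measured at five test concentrations and converted to IC50.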

Cytochrome P450 3A4 [5] = target: T2, Cytochrome P450 3A4 (Homo sapiens, UniProt P08684); test: Activity of human recombinant CYP3A4 assessed as enzyme contribution towards compound metabolism at 37 degC; assay type: ADME; design: concentration or dose not given beside the values; how it was run: as §2
Cytochrome P450 2C8 [6] = target: T3, Cytochrome P450 2C8 (Homo sapiens, UniProt P10632); test: Inhibition of human recombinant CYP2C8 coexpressed in Escherichia coli; assay type: ADME; how it was run: as §3
T3 sequence (P10632 whole entry): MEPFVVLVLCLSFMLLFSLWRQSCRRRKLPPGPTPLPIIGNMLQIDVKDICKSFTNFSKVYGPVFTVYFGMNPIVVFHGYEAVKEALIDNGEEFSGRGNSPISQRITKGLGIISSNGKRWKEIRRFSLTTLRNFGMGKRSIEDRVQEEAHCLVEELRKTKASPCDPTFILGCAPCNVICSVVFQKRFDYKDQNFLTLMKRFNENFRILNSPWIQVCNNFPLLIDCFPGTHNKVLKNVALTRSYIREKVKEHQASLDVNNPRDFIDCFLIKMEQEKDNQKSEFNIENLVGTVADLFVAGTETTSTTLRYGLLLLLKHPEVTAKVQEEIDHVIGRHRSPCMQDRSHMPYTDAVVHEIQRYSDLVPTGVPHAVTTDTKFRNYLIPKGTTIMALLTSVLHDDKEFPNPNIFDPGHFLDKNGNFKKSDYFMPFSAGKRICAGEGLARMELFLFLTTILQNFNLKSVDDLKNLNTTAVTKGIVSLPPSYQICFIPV

CYP2C19 = CYP2C19 (Homo sapiens, UniProt P33261); test: Time dependent inhibition of human recombinant CYP2C19 coexpressed in Escherichia coli at 50 uM using mephenytoin as probe; assay type: ADME; how it was run: as §1
Cytochrome P450 2D6 [7] = target: T4, Cytochrome P450 2D6 (Homo sapiens, UniProt P10635); test: Inhibition of human recombinant CYP2D6 coexpressed in Escherichia coli; assay type: ADME; how it was run: as §3
Cytochrome P450 1A2 [8] = target: T5, Cytochrome P450 1A2 (Homo sapiens, UniProt P05177); test: Inhibition of human recombinant CYP1A2 coexpressed in Escherichia coli using phenacetin as probe; assay type: ADME; how it was run: as §3
T5 sequence (P05177 whole entry): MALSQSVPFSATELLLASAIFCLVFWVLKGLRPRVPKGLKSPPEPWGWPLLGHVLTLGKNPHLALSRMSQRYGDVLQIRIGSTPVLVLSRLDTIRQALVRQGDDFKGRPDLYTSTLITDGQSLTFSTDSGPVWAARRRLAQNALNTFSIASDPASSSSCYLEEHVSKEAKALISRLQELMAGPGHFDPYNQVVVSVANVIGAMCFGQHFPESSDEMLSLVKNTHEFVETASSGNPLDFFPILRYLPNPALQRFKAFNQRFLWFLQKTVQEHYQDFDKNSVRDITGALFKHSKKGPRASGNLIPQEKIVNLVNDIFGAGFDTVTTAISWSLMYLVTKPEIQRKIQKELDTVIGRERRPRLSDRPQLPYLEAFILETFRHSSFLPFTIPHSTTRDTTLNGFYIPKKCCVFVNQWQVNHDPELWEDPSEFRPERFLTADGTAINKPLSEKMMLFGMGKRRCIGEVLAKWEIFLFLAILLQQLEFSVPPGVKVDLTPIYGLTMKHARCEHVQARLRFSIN

[9] = Intrinsic clearance in human liver microsomes at 1 mg/ml; assay type: ADME, Microsome; conditions: read-out: CLH
How it was run: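 Compound incubated 45 min at 37 °C with human liver microsomes at 1 mg/mL. CLint is taken from the rate of parent disappearance.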

CYP2C8 = target: T6, CYP2C8 (Homo sapiens, UniProt P10632); test: Time dependent inhibition of human recombinant CYP2C8 coexpressed in Escherichia coli at 50 uM using amodiaquine as probe; assay type: ADME; how it was run: as §1
T6 sequence (P10632 whole entry): T3 sequence (P10632 whole entry)

CYP2D6 = CYP2D6 (Homo sapiens, UniProt P10635); test: Time dependent inhibition of human recombinant CYP2D6 coexpressed in Escherichia coli at 50 uM using bufuralol as probe; assay type: ADME; how it was run: as §1
Cytochrome P450 2C9 [10] = target: T7, Cytochrome P450 2C9 (Homo sapiens, UniProt P11712); test: Activity of human recombinant CYP2C9 assessed as enzyme contribution towards compound metabolism at 37 degC; assay type: ADME; how it was run: as §2
Cytochrome P450 1A2 [11] = target: T5, Cytochrome P450 1A2; test: Activity of human recombinant CYP1A2 assessed as enzyme contribution towards compound metabolism at 37 degC; assay type: ADME; how it was run: as §2
Cytochrome P450 2D6 [12] = target: T4, Cytochrome P450 2D6; test: Activity of human recombinant CYP2D6 assessed as enzyme contribution towards compound metabolism at 37 degC; assay type: ADME; how it was run: as §2
Cytochrome P450 2C8 [13] = target: T3, Cytochrome P450 2C8; test: Activity of human recombinant CYP2C8 assessed as enzyme contribution towards compound metabolism at 37 degC; assay type: ADME; how it was run: as §2
Cytochrome P450 3A4 [14] = target: T2, Cytochrome P450 3A4; test: Inhibition of human recombinant CYP3A4 coexpressed in Escherichia coli; assay type: ADME; how it was run: as §3
CYP1A2 = target: T8, CYP1A2 (Homo sapiens, UniProt P05177); test: Time dependent inhibition of human recombinant CYP1A2 coexpressed in Escherichia coli at 50 uM using phenacetin as probe; assay type: ADME; how it was run: as §1
T8 sequence (P05177 whole entry): T5 sequence (P05177 whole entry)

CYP3A4 = CYP3A4 (Homo sapiens, UniProt P08684); test: Time dependent inhibition of human recombinant CYP3A4 coexpressed in Escherichia coli at 50 uM using midazolam as probe; assay type: ADME; how it was run: as §1
Cytochrome P450 2C9 [15] = target: T7, Cytochrome P450 2C9; test: Inhibition of human recombinant CYP2C9 coexpressed in Escherichia coli; assay type: ADME; how it was run: as §3

T2 sequence (P08684 whole entry): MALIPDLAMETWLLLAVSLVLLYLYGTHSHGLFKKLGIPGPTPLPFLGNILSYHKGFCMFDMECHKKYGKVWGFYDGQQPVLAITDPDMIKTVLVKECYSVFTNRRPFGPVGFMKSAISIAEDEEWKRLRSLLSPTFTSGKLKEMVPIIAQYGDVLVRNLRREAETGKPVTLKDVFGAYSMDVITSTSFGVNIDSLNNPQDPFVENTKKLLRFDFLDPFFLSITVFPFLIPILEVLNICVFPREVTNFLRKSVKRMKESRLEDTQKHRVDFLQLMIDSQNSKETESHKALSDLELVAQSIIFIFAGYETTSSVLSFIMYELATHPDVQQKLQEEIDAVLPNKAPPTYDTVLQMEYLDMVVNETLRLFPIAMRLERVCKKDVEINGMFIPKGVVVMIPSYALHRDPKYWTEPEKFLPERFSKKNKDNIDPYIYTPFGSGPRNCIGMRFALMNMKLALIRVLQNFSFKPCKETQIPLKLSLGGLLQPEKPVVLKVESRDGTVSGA
Sequence of CYP3A4 (P08684 whole entry): as above
Sequence of CYP2C9 (P11712 whole entry): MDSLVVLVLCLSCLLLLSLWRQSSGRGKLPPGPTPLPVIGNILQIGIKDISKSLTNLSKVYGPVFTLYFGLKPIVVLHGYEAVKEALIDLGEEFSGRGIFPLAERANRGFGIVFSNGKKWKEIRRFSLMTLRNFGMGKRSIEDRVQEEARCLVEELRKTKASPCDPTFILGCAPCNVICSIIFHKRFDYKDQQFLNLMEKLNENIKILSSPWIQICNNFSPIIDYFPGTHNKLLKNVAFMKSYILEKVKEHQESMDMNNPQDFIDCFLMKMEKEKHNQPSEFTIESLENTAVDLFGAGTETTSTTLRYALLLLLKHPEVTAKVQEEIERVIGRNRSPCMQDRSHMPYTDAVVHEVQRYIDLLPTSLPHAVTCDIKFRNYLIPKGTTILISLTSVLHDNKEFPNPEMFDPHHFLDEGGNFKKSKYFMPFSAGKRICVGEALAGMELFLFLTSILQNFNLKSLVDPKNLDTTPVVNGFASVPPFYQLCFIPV
T7 sequence (P11712 whole entry): as above
T4 sequence (P10635 whole entry): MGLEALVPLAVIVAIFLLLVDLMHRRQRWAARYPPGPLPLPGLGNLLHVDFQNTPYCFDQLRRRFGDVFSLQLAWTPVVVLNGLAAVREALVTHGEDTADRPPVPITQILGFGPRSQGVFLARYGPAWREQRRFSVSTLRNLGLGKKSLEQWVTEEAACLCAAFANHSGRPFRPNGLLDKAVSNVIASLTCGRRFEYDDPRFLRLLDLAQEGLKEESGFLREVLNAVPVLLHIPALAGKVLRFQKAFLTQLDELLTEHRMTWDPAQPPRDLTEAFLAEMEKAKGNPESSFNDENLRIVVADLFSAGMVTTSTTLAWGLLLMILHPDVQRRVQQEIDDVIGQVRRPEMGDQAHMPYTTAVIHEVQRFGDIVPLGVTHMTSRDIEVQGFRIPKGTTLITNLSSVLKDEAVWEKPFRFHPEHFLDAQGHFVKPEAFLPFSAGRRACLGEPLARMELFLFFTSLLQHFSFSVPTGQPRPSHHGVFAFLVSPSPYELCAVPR
Sequence of CYP2D6 (P10635 whole entry): as above
Sequence of CYP2C19 (P33261 whole entry): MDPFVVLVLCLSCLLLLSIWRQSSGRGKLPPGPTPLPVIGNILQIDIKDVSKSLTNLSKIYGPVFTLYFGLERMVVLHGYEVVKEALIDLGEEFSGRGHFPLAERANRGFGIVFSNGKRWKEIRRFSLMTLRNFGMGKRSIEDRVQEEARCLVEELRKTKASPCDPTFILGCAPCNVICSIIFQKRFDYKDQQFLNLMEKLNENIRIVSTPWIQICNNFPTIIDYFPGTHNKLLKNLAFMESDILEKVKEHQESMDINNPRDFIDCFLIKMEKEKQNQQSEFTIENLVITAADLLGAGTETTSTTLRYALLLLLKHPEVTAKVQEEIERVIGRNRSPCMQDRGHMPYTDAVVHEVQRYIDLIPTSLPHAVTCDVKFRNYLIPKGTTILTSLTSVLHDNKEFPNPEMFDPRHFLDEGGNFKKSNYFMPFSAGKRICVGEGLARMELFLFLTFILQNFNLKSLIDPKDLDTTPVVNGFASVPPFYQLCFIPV
T1 sequence (P33261 whole entry, canonical isoform): as the sequence (P33261 whole entry) above

| Compound | pKa [1] | inhibition at 50 µM (CYP2C9) | Activity (Cytochrome P450 2C19 [3]) | IC50 (Cytochrome P450 2C19 [4]) | Activity (Cytochrome P450 3A4 [5]) | IC50 (Cytochrome P450 2C8 [6]) | inhibition at 50 µM (CYP2C19) | IC50 (Cytochrome P450 2D6 [7]) | IC50 (Cytochrome P450 1A2 [8]) | microsomal CLint [9] | inhibition at 50 µM (CYP2C8) | inhibition at 50 µM (CYP2D6) | CYP isoform contribution to compound metabolism (Cytochrome P450 2C9 [10]) | Activity (Cytochrome P450 1A2 [11]) | Activity (Cytochrome P450 2D6 [12]) | Activity (Cytochrome P450 2C8 [13]) | IC50 (Cytochrome P450 3A4 [14]) | inhibition at 50 µM (CYP1A2) | inhibition at 50 µM (CYP3A4) | IC50 (Cytochrome P450 2C9 [15]) | other results |
| --- | --- | --- | --- | --- | --- | --- | --- | --- | --- | --- | --- | --- | --- | --- | --- | --- | --- | --- | --- | --- | --- |
| CCOC(=O)N1CCN(Cc2nnc(-c3cc(Cl)ccc3F)o2)CC1 | 3.5 | – | – | – | – | – | – | – | – | – | – | – | – | – | – | – | – | – | – | – | logD [2]: 3.2 |
| c1ccc(CN2CCN(Cc3nc(-c4ccccc4)no3)CC2)cc1 | 6.7 | < 19% | 2.2% | > 20 µM | 92.1% | > 20 µM | < 12% | 10.2 µM | > 20 µM | 9 µL/min/mg | < 13% | < 9% | 1% | 1.5% | 2.3% | 0.9% | > 20 µM | < 7% | 9% | – | logD [2]: 5.1 |
| O=C(NC1CCCCC1)c1nc(CS(=O)(=O)c2ccccc2)no1 | – | < 19% | 7.9% | > 20 µM | 91.5% | > 20 µM | < 19% | > 20 µM | > 20 µM | 50 µL/min/mg | < 13% | < 9% | 0.3% | 0.2% | 0.1% | 0% | > 20 µM | < 7% | < 7% | > 20 µM | – |
| CN(Cc1nc2ccccc2c(=O)[nH]1)Cc1nc(-c2ccccc2)no1 | 2.1 | – | – | – | – | – | – | – | – | – | – | – | – | – | – | – | – | – | – | – | logD [2]: 3.1 |
| O=C(NC1CCCCC1)c1nnc(CS(=O)(=O)c2ccccc2)o1 | – | < 19% | 45.4% | > 20 µM | 52.2% | > 20 µM | < 12% | > 20 µM | > 20 µM | < 5 µL/min/mg | < 13% | < 9% | 0% | 0% | 2.4% | 0% | > 20 µM | < 7% | < 7% | > 20 µM | – |

Further lines, with some results ahead:

| pKa [1] | inhibition at 50 µM (CYP2C9) | Activity (Cytochrome P450 2C19 [3]) | IC50 (Cytochrome P450 2C19 [4]) | Activity (Cytochrome P450 3A4 [5]) | IC50 (Cytochrome P450 2C8 [6]) | inhibition at 50 µM (CYP2C19) | IC50 (Cytochrome P450 2D6 [7]) | IC50 (Cytochrome P450 1A2 [8]) | microsomal CLint [9] | inhibition at 50 µM (CYP2C8) | inhibition at 50 µM (CYP2D6) | CYP isoform contribution to compound metabolism (Cytochrome P450 2C9 [10]) | Activity (Cytochrome P450 1A2 [11]) | Activity (Cytochrome P450 2D6 [12]) | Activity (Cytochrome P450 2C8 [13]) | IC50 (Cytochrome P450 3A4 [14]) | inhibition at 50 µM (CYP1A2) | inhibition at 50 µM (CYP3A4) | IC50 (Cytochrome P450 2C9 [15]) | Compound | other results |
| --- | --- | --- | --- | --- | --- | --- | --- | --- | --- | --- | --- | --- | --- | --- | --- | --- | --- | --- | --- | --- | --- |
| – | < 19% | 14.8% | 1.3 µM | 11.7% | > 20 µM | 13% | > 20 µM | > 20 µM | 17 µL/min/mg | < 14% | < 11% | 2.4% | 68.5% | 1.1% | 1.5% | > 20 µM | < 10% | < 7% | > 20 µM | c1cc(-c2nnc(C3CCCCC3)o2)ccn1 | – |
| – | < 19% | 0% | > 20 µM | 100% | > 20 µM | < 12% | > 20 µM | > 20 µM | 8 µL/min/mg | < 14% | < 11% | 0% | 0% | 0% | 0% | > 20 µM | < 10% | < 7% | > 20 µM | Clc1cc(-c2nnc(CSc3nnc(-c4ccncc4)n3C3CC3)o2)ccn1 | – |
| – | < 19% | 0.1% | > 20 µM | 99.5% | > 20 µM | < 12% | > 20 µM | > 20 µM | > 300 µL/min/mg | < 14% | < 11% | 0% | 0.2% | 0% | 0.2% | 14.2 µM | < 10% | 30% | > 20 µM | Clc1cc(-c2nc(CSc3nnc(-c4ccncc4)n3C3CC3)no2)ccn1 | – |
| – | < 19% | 38% | 1.2 µM | 17.7% | > 20 µM | < 12% | 10 µM | 2.4 µM | 83 µL/min/mg | < 13% | < 9% | 4.7% | 29.5% | 8.6% | 1.5% | 10.2 µM | < 7% | < 7% | 17.6 µM | c1cc(-c2noc(C3CCCCC3)n2)ccn1 | – |
